Measurements published in ChEMBL document CHEMBL2016529, “Synthesis and biological evaluation of novel potent angiotensin II receptor antagonists with anti-hypertension effect” (Bioorg Med Chem, 2012).
pIC50, pKi: −log10 of the molar value. Active and inactive are the calls of the source. The rule behind the calls is not given here.

How the values were obtained:
[1] = test system: Rattus norvegicus; assay: Antihypertensive activity in rat spontaneous hypertensive model assessed as reduction in systolic blood pressure at 30 mg/kg, po up to 10 hrs; assay type: functional, organism-based; set-up: dose 30 mg/kg; details: Artery
Method in brief: (§1)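 Male spontaneously hypertensive rats, randomized into groups of ten. Compound suspended in 0.5% sodium carboxymethyl cellulose and given orally once at 15 or 30 mg/kg. Negative controls received the same volume of vehicle, and valsartan and irbesartan at equal doses served as positive controls. Blood pressure (SBP, DBP) and heart rate were monitored over 0–10 h after dosing with a biological signal analysis system.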

[2] = test system: Rattus norvegicus; assay: Antihypertensive activity in rat spontaneous hypertensive model assessed as reduction in systolic blood pressure at 15 mg/kg, po up to 10 hrs; assay type: functional, organism-based; set-up: dose 15 mg/kg; details: Artery; method in brief: as §1
[3] = test system: Rattus norvegicus; assay: Toxicity in rat spontaneous hypertensive model assessed as effect on heart rate at 30 mg/kg, po; assay type: organism-based; set-up: dose 30 mg/kg, route oral; details: in vivo; method in brief: as §1
[4] = test system: Rattus norvegicus; assay: Toxicity in rat spontaneous hypertensive model assessed as effect on heart rate at 15 mg/kg, po; assay type: organism-based; set-up: dose 15 mg/kg, route oral; details: in vivo; method in brief: as §1
[5] = test system: Rattus norvegicus; assay: Antihypertensive activity in rat spontaneous hypertensive model assessed as reduction in diastolic blood pressure at 15 mg/kg, po up to 10 hrs; assay type: functional, organism-based; set-up: dose 15 mg/kg; details: Artery; method in brief: as §1
[6] = (§2) Displacement of [I125]angiotensin2 from AT1 receptor in Sprague-Dawley rat VSMC after 2.5 hrs by gamma spectrophotometry
Method in brief: (§3)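 Smooth muscle cells from rat aorta were isolated by collagenase digestion (1 h, 37 °C) and grown in DMEM with 15% FBS. Quiescent, confluent monolayers were incubated in PBS with 0.1 nM 125I-Ang II and compound at final 1×10^-12 to 1×10^-6 M for 2.5 h at 4 °C. Nonspecific binding was defined with 1×10^-6 M competitor. Cells were washed three times, lysed in 0.1 M NaOH, and bound radioactivity was gamma counted.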

[7] = organism: Rattus norvegicus; assay: as §2; method in brief: as §3
[8] = test system: Rattus norvegicus; assay: Antihypertensive activity in rat spontaneous hypertensive model assessed as reduction in diastolic blood pressure at 30 mg/kg, po up to 10 hrs; assay type: functional, organism-based; set-up: dose 30 mg/kg; details: Artery; method in brief: as §1
[9] = Acute toxicity in intragastrically dosed ICR rat; assay type: organism-based; details: in vivo, po
Method in brief: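 ICR rats (6–8 weeks, individually weighed) dosed intragastrically at 1000.0–5000.0 mg/kg (six dose levels); daily survival over 14 days. LD50 with 95% confidence limits obtained by logistic regression (GLM) curve fitting of 14-day mortality data.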

[10] = test system: Rattus norvegicus; assay: Acute toxicity in ICR rat assessed as weight loss at 2924 mg/kg, administered intragastrically after 2 weeks; assay type: organism-based; set-up: dose 2924 mg/kg, route intragastric; details: in vivo, po, 336 h
Method in brief: (§4)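 Normal ICR rats, 6–8 weeks, weighed individually; single intragastric doses of 5000.0, 3823.6, 2924.0, 2236.1, 1710.0 or 1000.0 mg/kg. Survival checked daily for two weeks. Animals observed continuously for physical signs of toxicity (skin changes, mobility, aggressiveness, respiratory movements). Survivors dissected at the end and organs examined for pathological changes.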

[11] = Acute toxicity in ICR rat assessed as mortality at 3823.6 mg/kg, administered intragastrically after 14 days relative to control; assay type: organism-based; set-up: dose 3823.6 mg/kg, route intragastric; details: in vivo, po, read-out: Activity; method in brief: as §4
[12] = test system: Rattus norvegicus; assay: Acute toxicity in ICR rat assessed as weight loss at 3823.6 mg/kg, administered intragastrically after 2 weeks; assay type: organism-based; set-up: dose 3823.6 mg/kg, route intragastric; details: in vivo, po, 336 h; method in brief: as §4
[13] = test system: Rattus norvegicus; assay: Acute toxicity in ICR rat assessed as weight loss at 2236.1 mg/kg, administered intragastrically after 2 weeks; assay type: organism-based; set-up: dose 2236.1 mg/kg, route intragastric; details: in vivo, po, 336 h; method in brief: as §4
[14] = test system: Rattus norvegicus; assay: Acute toxicity in ICR rat assessed as hypokinetic beginning at 2924 mg/kg, administered intragastrically after 5 hrs; assay type: organism-based; set-up: dose 2924 mg/kg, route intragastric; details: in vivo, po; method in brief: as §4
[15] = test system: Rattus norvegicus; assay: Acute toxicity in ICR rat assessed as weight loss at 5000 mg/kg, administered intragastrically after 2 weeks; assay type: organism-based; set-up: dose 5000 mg/kg, route intragastric; details: in vivo, po, 336 h; method in brief: as §4
[16] = test system: Rattus norvegicus; assay: Acute toxicity in ICR rat assessed as hypokinetic beginning at 2236.1 mg/kg, administered intragastrically after 5 hrs; assay type: organism-based; set-up: dose 2236.1 mg/kg, route intragastric; details: in vivo, po; method in brief: as §4
[17] = Acute toxicity in ICR rat assessed as mortality at 1710 mg/kg, administered intragastrically after 14 days relative to control; assay type: organism-based; set-up: dose 1710 mg/kg, route intragastric; details: in vivo, po, read-out: Activity; method in brief: as §4
[18] = test system: Rattus norvegicus; assay: Antihypertensive activity in rat spontaneous hypertensive model assessed as time of maximum effect on diastolic blood pressure at 30 mg/kg, po; assay type: functional, Artery; method in brief: as §1
[19] = test system: Rattus norvegicus; assay: Acute toxicity in ICR rat assessed as weight loss at 1000 mg/kg, administered intragastrically after 2 weeks; assay type: organism-based; set-up: dose 1000 mg/kg, route intragastric; details: in vivo, po, 336 h; method in brief: as §4
[20] = test system: Rattus norvegicus; assay: Acute toxicity in ICR rat assessed as weight loss at 1710 mg/kg, administered intragastrically after 2 weeks; assay type: organism-based; set-up: dose 1710 mg/kg, route intragastric; details: in vivo, po, 336 h; method in brief: as §4
[21] = Acute toxicity in ICR rat assessed as mortality at 5000 mg/kg, administered intragastrically after 14 days relative to control; assay type: organism-based; set-up: dose 5000 mg/kg, route intragastric; details: in vivo, po, read-out: Activity; method in brief: as §4
[22] = Acute toxicity in ICR rat assessed as mortality at 2924 mg/kg, administered intragastrically after 14 days relative to control; assay type: organism-based; set-up: dose 2924 mg/kg, route intragastric; details: in vivo, po, read-out: Activity; method in brief: as §4
[23] = Acute toxicity in ICR rat assessed as mortality at 2236.1 mg/kg, administered intragastrically after 14 days relative to control; assay type: organism-based; set-up: dose 2236.1 mg/kg, route intragastric; details: in vivo, po, read-out: Activity; method in brief: as §4
[24] = test system: Rattus norvegicus; assay: Acute toxicity in ICR rat assessed as hypokinetic beginning at 1710 mg/kg, administered intragastrically after 5 hrs; assay type: organism-based; set-up: dose 1710 mg/kg, route intragastric; details: in vivo, po; method in brief: as §4
[25] = Acute toxicity in ICR rat assessed as mortality at 1000 mg/kg, administered intragastrically after 14 days relative to control; assay type: organism-based; set-up: dose 1000 mg/kg, route intragastric; details: in vivo, po, read-out: Activity; method in brief: as §4
[26] = test system: Rattus norvegicus; assay: Acute toxicity in ICR rat assessed as hypokinetic beginning at 1000 mg/kg, administered intragastrically after 5 hrs; assay type: organism-based; set-up: dose 1000 mg/kg, route intragastric; details: in vivo, po; method in brief: as §4
[27] = test system: Rattus norvegicus; assay: Acute toxicity in ICR rat assessed as hypokinetic beginning at 5000 mg/kg, administered intragastrically after 5 hrs; assay type: organism-based; set-up: dose 5000 mg/kg, route intragastric; details: in vivo, po; method in brief: as §4
[28] = test system: Rattus norvegicus; assay: Acute toxicity in ICR rat assessed as hypokinetic beginning at 3823.6 mg/kg, administered intragastrically after 5 hrs; assay type: organism-based; set-up: dose 3823.6 mg/kg, route intragastric; details: in vivo, po; method in brief: as §4
[29] = test system: Rattus norvegicus; assay: Antihypertensive activity in rat spontaneous hypertensive model assessed as time of maximum effect on systolic blood pressure at 30 mg/kg, po; assay type: functional, Artery; method in brief: as §1

pIC50 [6]	pKi [6]	inhibition [7]	SMILES	Activity [1]	Activity [2]	Activity [3]	Activity [4]	Activity [5]	Activity [8]	Time [18] [h]	Time [29] [h]	further results
7.99	8.16	Dose-dependent effect	CCCCC(=O)N(Cc1ccc(-c2ccccc2-c2nc(=O)o[nH]2)cc1)[C@@H](CC(C)C)C(=O)O	inactive	inactive	Non-toxic	Non-toxic	inactive	inactive	–	–	–
8.01	8.18	Dose-dependent effect	CCCCC(=O)N(Cc1ccc(-c2ccccc2-c2nc(=O)o[nH]2)cc1)[C@H](C(=O)O)C(C)C	Active	Active	Non-toxic	Non-toxic	Active	Active	3	3	–
7.44	7.61	Dose-dependent effect	CCCC(=O)N(Cc1ccc(-c2ccccc2-c2nc(=O)o[nH]2)cc1)[C@@H](CC(C)C)C(=O)O	Active	Active	Non-toxic	Non-toxic	Active	Active	3	3	–
8.80	8.99	Dose-dependent effect	CCC(=O)N(Cc1ccc(-c2ccccc2-c2nc(=O)o[nH]2)cc1)[C@H](C(=O)O)C(C)C	Active	Active	Non-toxic	Non-toxic	Active	Active	3	3	–

More lines, now with the values behind:

SMILES	pIC50 [6]	pKi [6]	inhibition [7]	Activity [1]	Activity [2]	Activity [3]	Activity [4]	Activity [5]	Activity [8]	Time [18] [h]	Time [29] [h]	further results
CCCC(=O)N(Cc1ccc(-c2ccccc2-c2nc(=O)o[nH]2)cc1)[C@@H](Cc1ccccc1)C(=O)O	7.58	7.75	Dose-dependent effect	inactive	inactive	Non-toxic	Non-toxic	inactive	inactive	–	–	–
CCCCC(=O)N(Cc1ccc(-c2ccccc2-c2nnn[nH]2)cc1)[C@H](C(=O)O)C(C)C [VALSARTAN]	8.58	8.65	Dose-dependent effect	–	Active	Non-toxic	Non-toxic	Active	–	–	–	LD50 [9]: 308 mg/kg
CCCC(=O)N(Cc1ccc(-c2ccccc2-c2nc(=O)o[nH]2)cc1)[C@H](C(=O)O)C(C)C	9.31	9.48	Dose-dependent effect	Active	Active	Non-toxic	Non-toxic	Active	Active	3	3	Activity [10]: Non-toxic; mortality at 336 h [11]: 80%; LD50 [9]: 2320 mg/kg; Activity [12]: Non-toxic; Activity [13]: Non-toxic; Activity [14]: Toxic; Activity [15]: Non-toxic; Activity [16]: Toxic; mortality at 336 h [17]: 30%; Activity [19]: Non-toxic; Activity [20]: Non-toxic; mortality at 336 h [21]: 100%; mortality at 336 h [22]: 60%; mortality at 336 h [23]: 50%; Activity [24]: Toxic; mortality at 336 h [25]: 0%; Activity [26]: Non-toxic; Activity [27]: Toxic; Activity [28]: Toxic
CCCC(=O)N(Cc1ccc(-c2cc(F)ccc2-c2noc(=O)[nH]2)cc1)[C@H](C(=O)O)C(C)C	7.68	7.85	Dose-dependent effect	Active	–	Non-toxic	Non-toxic	–	Active	3	3	–
CCCCC(=O)N(Cc1ccc(-c2ccccc2-c2nc(=O)o[nH]2)cc1)[C@@H](Cc1ccccc1)C(=O)O	7.74	7.92	Dose-dependent effect	inactive	inactive	Non-toxic	Non-toxic	inactive	inactive	–	–	–
CCCCc1nc(Cl)c(CO)n1Cc1ccc(-c2ccccc2-c2nn[nH]n2)cc1 [LOSARTAN]	–	–	–	–	–	–	–	–	–	–	–	LD50 [9]: 2250 mg/kg
CCCCC1=NC2(CCCC2)C(=O)N1Cc1ccc(-c2ccccc2-c2nnn[nH]2)cc1 [IRBESARTAN]	9.24	9.39	Dose-dependent effect	Active	Active	Non-toxic	Non-toxic	Active	Active	3	3	–
